# Measured values from ChEMBL document CHEMBL1240515, “Discovery of mitogen-activated protein kinase-interacting kinase 1 inhibitors by a comprehensive fragment-oriented virtual screening approach” (J Med Chem, 2010).
# pIC50: −log10 of the molar value.
# Key:
# [1] = molecular target: T1, MAP kinase-interacting serine/threonine-protein kinase 1 (Homo sapiens, UniProt Q9BUB5); assay: Inhibition of MNK1 at 5 uM
# Outline: (§1)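 Recombinant MNK1 (4 μg/mL) or MNK2 (0.7 μg/mL) final. Reaction contained 100 μM ATP and 300 μM eIF4E-derived peptide, run 60 min at 30 °C. ADP was detected by resorufin fluorescence. Tested at 5 μM in duplicate.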
# Target sequence in this assay (Q9BUB5 whole entry, looked up): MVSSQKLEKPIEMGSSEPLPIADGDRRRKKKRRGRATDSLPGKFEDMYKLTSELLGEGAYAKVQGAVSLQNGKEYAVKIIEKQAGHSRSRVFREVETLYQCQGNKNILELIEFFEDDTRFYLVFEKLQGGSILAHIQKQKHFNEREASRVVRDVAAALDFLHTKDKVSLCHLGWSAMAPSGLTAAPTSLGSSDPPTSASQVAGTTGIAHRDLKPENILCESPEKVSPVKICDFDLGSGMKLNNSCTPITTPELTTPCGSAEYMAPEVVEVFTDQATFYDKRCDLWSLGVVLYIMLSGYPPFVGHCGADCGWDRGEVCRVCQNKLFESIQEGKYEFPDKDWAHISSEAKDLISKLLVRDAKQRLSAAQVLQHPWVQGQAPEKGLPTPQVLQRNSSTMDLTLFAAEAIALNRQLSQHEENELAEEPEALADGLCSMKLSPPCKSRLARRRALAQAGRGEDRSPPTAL
# [2] = molecular target: T2, MAP kinase-interacting serine/threonine-protein kinase 2 (Homo sapiens, UniProt Q9HBH9); assay: Inhibition of MNK2 at 5 uM; outline: as §1
# [3] = molecular target: T1, MAP kinase-interacting serine/threonine-protein kinase 1; assay: Inhibition of MNK1
# Target sequence in this assay (Q9BUB5 whole entry): as the sequence (Q9BUB5 whole entry, looked up) above
# [4] = molecular target: T2, MAP kinase-interacting serine/threonine-protein kinase 2; assay: Inhibition of MNK2
# [5] = molecular target: Hepatocyte growth factor receptor (Homo sapiens) (UniProt P08581); assay: Inhibition of MET at 5 uM
# Outline: (§2)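 Single-concentration panel run at an outside kinase screening provider. The compound was tested at 5 μM in duplicate.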
# [6] = molecular target: Casein kinase I isoform alpha (Homo sapiens) (UniProt P48729); assay: Inhibition of CK1alpha1 at 5 uM; outline: as §2
# [7] = molecular target: Serine/threonine-protein kinase pim-2 (Homo sapiens) (UniProt Q9P1W9); assay: Inhibition of PIM2 at 5 uM; outline: as §2
# [8] = molecular target: Serine/threonine-protein kinase pim-1 (Homo sapiens) (UniProt P11309); assay: Inhibition of PIM1 at 5 uM; outline: as §2
# [9] = molecular target: RAC-alpha serine/threonine-protein kinase (Homo sapiens) (UniProt P31749); assay: Inhibition of AKT1 at 5 uM; outline: as §2
# [10] = molecular target: Mast/stem cell growth factor receptor Kit (Homo sapiens) (UniProt P10721); assay: Inhibition of KIT at 5 uM; outline: as §2
# [11] = molecular target: Dual specificity mitogen-activated protein kinase kinase 1 (Homo sapiens) (UniProt Q02750); assay: Inhibition of MEK1 at 5 uM; outline: as §2
# [12] = molecular target: Dual specificity tyrosine-phosphorylation-regulated kinase 1A (Homo sapiens) (UniProt Q13627); assay: Inhibition of DYRK1A at 5 uM; outline: as §2
# [13] = molecular target: Tyrosine-protein kinase JAK2 (Homo sapiens) (UniProt O60674); assay: Inhibition of JAK2 at 5 uM; outline: as §2
# [14] = molecular target: 3-phosphoinositide-dependent protein kinase 1 (Homo sapiens) (UniProt O15530); assay: Inhibition of PDK1 at 5 uM
# [15] = molecular target: Ribosomal protein S6 kinase alpha-1 (Homo sapiens) (UniProt Q15418); assay: Inhibition of RPS6KA1 at 5 uM; outline: as §2
# [16] = molecular target: NUAK family SNF1-like kinase 1 (Homo sapiens) (UniProt O60285); assay: Inhibition of ARK5 at 5 uM; outline: as §2
# [17] = molecular target: Receptor-type tyrosine-protein kinase FLT3 (Homo sapiens) (UniProt P36888); assay: Inhibition of FLT3 at 5 uM; outline: as §2
# [18] = molecular target: Fibroblast growth factor receptor 1 (Homo sapiens) (UniProt P11362); assay: Inhibition of FGFR1 at 5 uM; outline: as §2
# [19] = molecular target: Insulin-like growth factor 1 receptor (Homo sapiens) (UniProt P08069); assay: Inhibition of IGF1R at 5 uM; outline: as §2
# [20] = molecular target: Epidermal growth factor receptor (Homo sapiens) (UniProt P00533); assay: Inhibition of EGFR at 5 uM; outline: as §2
# [21] = molecular target: Serine/threonine-protein kinase 4 (Homo sapiens) (UniProt Q13043); assay: Inhibition of MST1 at 5 uM; outline: as §2
# [22] = molecular target: Mitogen-activated protein kinase 3 (Homo sapiens) (UniProt P27361); assay: Inhibition of ERK1 at 5 uM; outline: as §2
# [23] = molecular target: Platelet-derived growth factor receptor alpha (Homo sapiens) (UniProt P16234); assay: Inhibition of PDGFRalpha at 5 uM; outline: as §2
# [24] = tested on: Serine/threonine-protein kinase B-raf (Homo sapiens), P15056 [V600E]; assay: Inhibition of B-RAFV600E at 5 uM; outline: as §2
# [25] = molecular target: Mitogen-activated protein kinase 14 (Homo sapiens) (UniProt Q16539); assay: Inhibition of p38alpha at 5 uM; outline: as §2
# [26] = molecular target: Inhibitor of nuclear factor kappa-B kinase subunit beta (Homo sapiens) (UniProt O14920); assay: Inhibition of IKK-beta at 5 uM; outline: as §2
# [27] = molecular target: Focal adhesion kinase 1 (Homo sapiens) (UniProt Q05397); assay: Inhibition of FAK at 5 uM; outline: as §2
# [28] = molecular target: Serine/threonine-protein kinase Sgk1 (Homo sapiens) (UniProt O00141); assay: Inhibition of SGK1 at 5 uM; outline: as §2
# Sequence of RAC-alpha serine/threonine-protein kinase (Homo sapiens) (P31749 whole entry): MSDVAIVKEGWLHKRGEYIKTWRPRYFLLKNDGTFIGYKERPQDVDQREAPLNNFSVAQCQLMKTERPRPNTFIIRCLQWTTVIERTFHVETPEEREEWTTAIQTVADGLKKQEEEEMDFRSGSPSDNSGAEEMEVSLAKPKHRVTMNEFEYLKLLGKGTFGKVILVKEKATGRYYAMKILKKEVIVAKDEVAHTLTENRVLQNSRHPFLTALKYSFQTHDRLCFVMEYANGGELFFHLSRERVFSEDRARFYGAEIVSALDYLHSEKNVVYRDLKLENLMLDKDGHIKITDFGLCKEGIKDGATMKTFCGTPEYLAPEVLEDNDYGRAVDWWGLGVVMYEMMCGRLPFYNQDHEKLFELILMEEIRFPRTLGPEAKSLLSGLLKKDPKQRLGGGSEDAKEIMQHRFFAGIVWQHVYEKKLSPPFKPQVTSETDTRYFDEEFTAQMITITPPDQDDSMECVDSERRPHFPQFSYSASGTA
# Sequence of Ribosomal protein S6 kinase alpha-1 (Homo sapiens) (Q15418 whole entry): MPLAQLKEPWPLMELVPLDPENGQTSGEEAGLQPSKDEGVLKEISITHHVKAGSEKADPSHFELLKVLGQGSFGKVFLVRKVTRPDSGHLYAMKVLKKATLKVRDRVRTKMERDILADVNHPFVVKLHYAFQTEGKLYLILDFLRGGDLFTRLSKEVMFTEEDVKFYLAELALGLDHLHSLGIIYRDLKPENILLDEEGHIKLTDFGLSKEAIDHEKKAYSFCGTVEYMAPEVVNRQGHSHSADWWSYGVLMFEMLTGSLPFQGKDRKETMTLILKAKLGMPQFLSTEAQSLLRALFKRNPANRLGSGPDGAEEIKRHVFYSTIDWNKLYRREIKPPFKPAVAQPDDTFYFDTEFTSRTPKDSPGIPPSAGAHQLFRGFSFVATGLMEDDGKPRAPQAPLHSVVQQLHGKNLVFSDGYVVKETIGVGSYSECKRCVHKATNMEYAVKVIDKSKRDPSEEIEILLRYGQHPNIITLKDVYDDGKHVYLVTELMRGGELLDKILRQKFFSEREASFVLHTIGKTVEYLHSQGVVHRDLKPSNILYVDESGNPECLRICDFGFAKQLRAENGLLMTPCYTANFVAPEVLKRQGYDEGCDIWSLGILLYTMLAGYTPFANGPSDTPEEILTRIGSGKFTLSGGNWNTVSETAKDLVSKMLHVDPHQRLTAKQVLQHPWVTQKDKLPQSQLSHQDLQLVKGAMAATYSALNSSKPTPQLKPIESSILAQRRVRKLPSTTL
# Sequence of Hepatocyte growth factor receptor (Homo sapiens) (P08581 whole entry): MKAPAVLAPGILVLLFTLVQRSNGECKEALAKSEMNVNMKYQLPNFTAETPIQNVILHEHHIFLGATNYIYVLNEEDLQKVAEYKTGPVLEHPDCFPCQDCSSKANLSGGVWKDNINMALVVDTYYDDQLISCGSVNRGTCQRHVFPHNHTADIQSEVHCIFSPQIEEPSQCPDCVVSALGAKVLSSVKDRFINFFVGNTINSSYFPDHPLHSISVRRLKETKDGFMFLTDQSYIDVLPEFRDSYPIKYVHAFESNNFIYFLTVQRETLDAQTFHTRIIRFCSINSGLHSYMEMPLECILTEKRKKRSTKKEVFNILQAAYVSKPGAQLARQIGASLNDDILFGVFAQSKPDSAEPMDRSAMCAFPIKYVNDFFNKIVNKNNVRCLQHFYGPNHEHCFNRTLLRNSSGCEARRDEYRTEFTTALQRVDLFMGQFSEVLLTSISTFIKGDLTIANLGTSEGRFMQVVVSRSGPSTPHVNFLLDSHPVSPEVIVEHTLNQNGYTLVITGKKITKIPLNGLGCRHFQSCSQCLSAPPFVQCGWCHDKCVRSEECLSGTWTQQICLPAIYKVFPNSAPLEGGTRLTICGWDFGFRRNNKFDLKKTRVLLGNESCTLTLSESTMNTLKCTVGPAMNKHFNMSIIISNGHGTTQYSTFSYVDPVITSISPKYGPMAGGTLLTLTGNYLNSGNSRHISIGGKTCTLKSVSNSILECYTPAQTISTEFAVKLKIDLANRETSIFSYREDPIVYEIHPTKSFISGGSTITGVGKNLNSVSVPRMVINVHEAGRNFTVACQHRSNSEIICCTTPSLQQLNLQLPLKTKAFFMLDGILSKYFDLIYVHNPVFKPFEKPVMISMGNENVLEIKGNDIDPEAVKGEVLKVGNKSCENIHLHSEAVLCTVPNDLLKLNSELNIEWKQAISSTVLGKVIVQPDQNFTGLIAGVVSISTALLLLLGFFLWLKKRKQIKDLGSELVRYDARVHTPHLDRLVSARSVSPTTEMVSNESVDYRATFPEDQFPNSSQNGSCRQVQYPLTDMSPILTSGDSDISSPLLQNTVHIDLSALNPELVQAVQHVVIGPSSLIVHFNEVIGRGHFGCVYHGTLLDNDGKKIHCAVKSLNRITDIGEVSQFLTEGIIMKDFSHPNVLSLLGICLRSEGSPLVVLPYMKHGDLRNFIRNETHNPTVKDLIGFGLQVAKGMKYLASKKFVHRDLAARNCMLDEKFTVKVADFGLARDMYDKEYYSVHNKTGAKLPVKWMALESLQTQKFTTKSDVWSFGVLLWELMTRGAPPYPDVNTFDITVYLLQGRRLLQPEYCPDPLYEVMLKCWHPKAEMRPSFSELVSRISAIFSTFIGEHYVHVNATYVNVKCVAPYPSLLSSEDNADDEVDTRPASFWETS
# Sequence of Serine/threonine-protein kinase B-raf (Homo sapiens), P15056 [V600E] (P15056 whole entry V600E): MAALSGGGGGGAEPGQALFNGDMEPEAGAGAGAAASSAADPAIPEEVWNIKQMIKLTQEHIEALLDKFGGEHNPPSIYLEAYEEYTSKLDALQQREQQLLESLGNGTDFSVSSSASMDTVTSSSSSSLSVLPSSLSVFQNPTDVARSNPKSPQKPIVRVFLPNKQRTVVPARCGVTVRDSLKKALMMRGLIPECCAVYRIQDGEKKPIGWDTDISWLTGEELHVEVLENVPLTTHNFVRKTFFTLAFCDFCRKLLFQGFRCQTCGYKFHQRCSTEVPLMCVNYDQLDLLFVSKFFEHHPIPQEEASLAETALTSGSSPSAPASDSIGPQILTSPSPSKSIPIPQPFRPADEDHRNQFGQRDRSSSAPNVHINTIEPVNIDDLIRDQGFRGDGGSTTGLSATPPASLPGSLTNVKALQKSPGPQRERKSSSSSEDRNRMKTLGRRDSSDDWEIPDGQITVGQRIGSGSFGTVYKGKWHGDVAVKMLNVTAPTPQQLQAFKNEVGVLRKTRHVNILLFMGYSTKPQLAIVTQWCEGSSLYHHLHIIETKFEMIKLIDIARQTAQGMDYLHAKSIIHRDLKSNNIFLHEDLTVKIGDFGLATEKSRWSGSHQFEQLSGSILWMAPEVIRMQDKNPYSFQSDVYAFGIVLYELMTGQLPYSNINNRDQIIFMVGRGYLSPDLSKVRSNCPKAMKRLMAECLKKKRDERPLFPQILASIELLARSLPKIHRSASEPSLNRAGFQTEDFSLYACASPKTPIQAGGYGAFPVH
# Sequence of Casein kinase I isoform alpha (Homo sapiens) (P48729 2-337 limits assumed): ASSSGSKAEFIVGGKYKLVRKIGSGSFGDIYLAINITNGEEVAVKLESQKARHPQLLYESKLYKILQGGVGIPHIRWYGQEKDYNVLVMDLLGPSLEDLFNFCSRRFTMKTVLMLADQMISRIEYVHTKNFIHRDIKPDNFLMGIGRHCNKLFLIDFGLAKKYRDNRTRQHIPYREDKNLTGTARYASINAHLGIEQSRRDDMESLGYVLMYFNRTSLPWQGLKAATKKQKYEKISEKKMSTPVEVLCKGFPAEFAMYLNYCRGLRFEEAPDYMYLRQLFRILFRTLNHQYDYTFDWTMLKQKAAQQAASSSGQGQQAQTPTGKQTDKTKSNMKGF
# Sequence of Inhibitor of nuclear factor kappa-B kinase subunit beta (Homo sapiens) (O14920 whole entry): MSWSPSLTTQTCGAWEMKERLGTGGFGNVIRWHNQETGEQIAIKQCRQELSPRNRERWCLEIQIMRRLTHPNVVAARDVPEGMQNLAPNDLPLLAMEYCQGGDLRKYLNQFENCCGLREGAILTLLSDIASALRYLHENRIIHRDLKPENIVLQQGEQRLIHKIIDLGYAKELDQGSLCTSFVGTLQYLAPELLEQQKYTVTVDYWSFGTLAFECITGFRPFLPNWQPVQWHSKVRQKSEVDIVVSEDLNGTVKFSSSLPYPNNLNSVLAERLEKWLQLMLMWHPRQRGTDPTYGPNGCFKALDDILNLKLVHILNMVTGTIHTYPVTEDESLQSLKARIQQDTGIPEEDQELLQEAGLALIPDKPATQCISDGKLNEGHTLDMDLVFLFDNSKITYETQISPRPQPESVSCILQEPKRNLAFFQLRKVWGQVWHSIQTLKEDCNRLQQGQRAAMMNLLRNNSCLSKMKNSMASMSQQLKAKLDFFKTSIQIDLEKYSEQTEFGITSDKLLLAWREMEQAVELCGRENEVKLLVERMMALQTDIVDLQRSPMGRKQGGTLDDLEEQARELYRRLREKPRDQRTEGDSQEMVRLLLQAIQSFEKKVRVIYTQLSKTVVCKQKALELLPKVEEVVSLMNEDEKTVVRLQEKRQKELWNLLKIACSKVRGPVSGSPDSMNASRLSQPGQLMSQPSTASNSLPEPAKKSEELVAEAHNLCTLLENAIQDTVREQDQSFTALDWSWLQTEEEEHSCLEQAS
compound,measurement,setting,value
CCNc1nc(C)c(-c2ccnc(Nc3ccc(N4CCNCC4)cc3)n2)s1,inhibition,[1],97%
same,inhibition,[2],80%
c1cc(-c2cc(C3CCNCC3)[nH]n2)ccn1,pIC50,[3],6.19
same,pIC50,[4],6.24
NC(=O)c1ccc(Nc2ncnc3[nH]cnc23)cc1,pIC50,[3],6.80
COc1cc2ncnc(Nc3cccc(Cl)c3)c2cc1OC [TYRPHOSTIN AG-1478],pIC50,[3],6.28
NC(=O)c1ccc(-c2cc(-c3ccccc3)cnc2N)cc1,pIC50,[3],5.29
COC(=O)c1ccc(Nc2[nH]cnc3ncnc2-3)cc1,pIC50,[3],6.07
COc1cc2ncnc(Nc3cccc(Br)c3)c2cc1OC,pIC50,[3],6.20
CNc1ccc2ncc(-c3cccc(O)c3)n2n1,pIC50,[3],5.82
c1cnn2c(-c3ccncc3)cnc2c1,pIC50,[3],5.42
Clc1ccc(Nc2ncnc3[nH]ncc23)cc1,pIC50,[3],6.24
Fc1ccc(Nc2ncnc3[nH]cnc23)cc1,pIC50,[3],5.99
Fc1cccc(Nc2ncnc3n[nH]cc23)c1,pIC50,[3],5.96
OCCNc1ccc2ncc(-c3ccc(Cl)cc3)n2n1,pIC50,[3],5.53
c1ccc(-c2cnc3ccc(NCCc4ccccn4)nn23)cc1,pIC50,[3],5.37
CNc1cc2c(Nc3cccc(Br)c3)ncnc2cn1,pIC50,[3],5.77
OCCCNc1ccc2ncc(-c3ccc(F)cc3)n2n1,pIC50,[3],5.62
CNc1ccc2ncc(-c3ccc(F)cc3)n2n1,pIC50,[3],5.39
COCCNc1ccc2ncc(-c3ccc(Cl)cc3)n2n1,pIC50,[3],5.79
Brc1cccc(Nc2ncnc3cc4nc[nH]c4cc23)c1,pIC50,[3],5.55
COc1cc2ncnc(Nc3cc(Br)c(O)c(Br)c3)c2cc1OC,pIC50,[3],6.92
c1cc(-c2cc(C3CCNCC3)n[nH]2)ccn1,inhibition,[5],1%
same,inhibition,[6],10%
same,inhibition,[7],1%
same,inhibition,[8],4%
same,inhibition,[9],0%
same,inhibition,[10],7%
same,inhibition,[11],5%
same,inhibition,[12],0%
same,inhibition,[13],0%
same,inhibition,[14],0%
same,inhibition,[15],11%
same,inhibition,[16],3%
same,inhibition,[17],0%
same,inhibition,[18],8%
same,inhibition,[19],3%
same,inhibition,[20],1%
same,inhibition,[21],0%
same,inhibition,[22],0%
same,inhibition,[23],1%
same,inhibition,[1],87%
same,inhibition,[24],9%
same,inhibition,[25],2%
same,inhibition,[26],6%
same,inhibition,[27],15%
same,inhibition,[28],7%
Brc1ccc(Nc2ncnc3[nH]ncc23)cc1,pIC50,[3],5.81
OCCCNc1ccc2ncc(-c3ccccc3F)n2n1,pIC50,[3],5.49
c1ccc2cc(Nc3ncnc4[nH]ncc34)ccc2c1,pIC50,[3],5.87
CC(C)CNc1nn2c(-c3ccncc3)cnc2s1,pIC50,[3],5.21
c1cc(-c2cnc3sc(NCC4CC4)nn23)ccn1,pIC50,[3],5.77
O=c1[nH]cnc2cc3n[nH]cc3cc12,pIC50,[3],5.09
COCCNc1ccc2ncc(-c3ccc(F)cc3)n2n1,pIC50,[3],5.39
